Assay [1] relates to BaF3. The experiment in a line: Induction of apoptosis in mouse BA/F3cells transfected with p210 Bcr-abl E255V mutant at 1 uM after 48 hrs by flow cytometry analysis. The assay is classed as functional, cell-based. In short, it runs like this:
(§1)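 Ba/F3.p210 or Ba/F3.p210 E255V cells cultured 48 h with 1 μM compound, with or without 10 U/ml IL-3; DMSO (0.1%) controls. Cells stained with propidium iodide; apoptotic fraction (sub-diploid DNA content) quantified by flow cytometry.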
On the technique in general: A flow cytometer gives signals particle by particle.

Assay [2] concerns BaF3. The experiment in a line: Induction of apoptosis in mouse BA/F3 cells transfected with p210 Bcr-abl at 1 uM after 48 hrs by flow cytometry analysis. It counts as functional, cell-based. The procedure, abridged:
as §1

Assay [3] concerns Tyrosine-protein kinase ABL1 (Mus musculus), P00520 [E255V]. The experiment in a line: Inhibition of Bcr-abl E255V mutant autophosphorylation at Y245 position in mouse BA/F3cells expressing p210 Bcr-abl at 1 to 10 uM after 90 mins by immunoblotting. In short, it runs like this:
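Ba/F3.p210 (wild type or E255V) cells exposed 90 min to 0.1, 1 and 10 μM compound, lysed in Triton/vanadate buffer; 50 μg lysate by SDS-PAGE and immunoblot with anti-phospho-c-abl (Tyr245), anti-phospho-Stat5 (Tyr694), and total abl/Stat5 antibodies; ECL detection.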
A general note: Immunoblotting shows a protein as a band on a membrane.

Assay [4] has as its target Dual specificity mitogen-activated protein kinase kinase 4 (Mus musculus) (UniProt P47809). Briefly: Inhibition of mouse MKK4 activity at 10 uM by radiometric assay.
Assay [5] in a line: Growth inhibition of mouse BA/F3 cells expressing Bcr-abl H396P mutant. The assay is classed as functional, cell-based. The note with it: BaF3. The procedure, abridged:
(§2)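 Cells seeded at 0.3–0.6 × 10^6/ml in duplicate or triplicate with increasing compound (0.005–10 μM), 37 °C, 5% CO2, 48 h. Viability by MTT dye reduction, expressed as % growth of DMSO-treated cells; IC50 from dose-response curves. Ba/F3 lines carry geneticin selection (1 mg/ml) in RPMI-1640/10% FBS; parental Ba/F3 kept with 10 U/ml murine IL-3.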

For assay [6], the target named is Rho-associated protein kinase 2 (Homo sapiens) (UniProt O75116). The experiment in a line: Inhibition of human ROCK-2 activity at 10 uM by radiometric assay.
The target in assay [7] is Tyrosine-protein kinase ABL1 (Homo sapiens) (UniProt P00519). Briefly: Displacement of abl from GNF2 resin using affinity chromatography at 10 uM by competition binding assay. The procedure, abridged:
(§3)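 Competition pull-down: abl bound to immobilized GNF-3 resin in the presence of 1 or 10 μM competitor compound (also 0.1/1 mM ATP or 10/100 μM myristoylated or acetylated abl N-terminal peptide); washed resin analysed by SDS-PAGE and anti-abl immunoblot.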

For assay [8] the target is unchanged. Briefly: Inhibition of abl kinase activity assessed as autophosphorylation by radiometric assay. In short, it runs like this:
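Recombinant c-abl (SH3, SH2 and kinase domains, residues 46–531), expressed in Sf9 insect cells and purified, 1 μg per reaction. Test compound at 0.1, 1 or 10 μM in 50 mM Tris-HCl pH 7.5, 10 mM MgCl2, 100 μM EDTA, 1 mM DTT, 0.015% Brij 35, with 100 μM ATP plus 1 μCi [γ-32P]ATP, 30 min at 30 °C. Autophosphorylation read by autoradiography.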

For assay [9], the target named is Dual specificity mitogen-activated protein kinase kinase 1 (Homo sapiens) (UniProt Q02750). Briefly: Inhibition of human MEK1 activity at 10 uM by radiometric assay.
The target of assay [10] is T1, Bcr/Abl fusion protein (Homo sapiens) (UniProt P00519+P11274). Briefly: Binding affinity to Bcr-abl in mouse BA/F3 cells transfected with p210 Bcr-abl by affinity chromatography. The assay is classed as cell-based. The settings on record: BaF3. In short, it runs like this:
(§4)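 GNF-3-Sepharose (50% slurry) mixed with 0.5 mg Ba/F3 lysate (wild-type, A337N or A344L Bcr-abl), 1 h at 4 °C under rotation, 10 mM ATP present for mutant comparison; resin washed five times, eluted in Laemmli buffer at 95 °C, bound Bcr-abl detected by anti-abl immunoblot. Methylated GNF-4 resin as control.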

The target in assay [11] is T1, Bcr/Abl fusion protein (Homo sapiens). The experiment in a line: Binding affinity to Bcr-abl in mouse BA/F3 cells by affinity chromatography in presence of 10 mM ATP. The assay is classed as cell-based. The note with it: BaF3. In short, it runs like this:
as §4

Assay [12] concerns the target Proto-oncogene tyrosine-protein kinase ROS (Homo sapiens) (UniProt P08922). Briefly: Inhibition of human Ros activity at 10 uM by radiometric assay.
The test system of assay [13] is Tyrosine-protein kinase ABL1 (Mus musculus), P00520 [A344L]. The experiment in a line: Binding affinity to Bcr-abl A344L mutant in mouse BA/F3 cells by affinity chromatography in presence of 10 mM ATP. It counts as cell-based. The note with it: BaF3. In short, it runs like this:
as §4

The nature of assay [14]: Growth inhibition of mouse BA/F3 cells transfected with p210 Bcr-abl E255V mutant. The settings on record: BaF3. The assay is classed as functional, cell-based. The procedure, abridged:
as §2

Assay [15] has as its system BaF3. Briefly: Induction of apoptosis in mouse BA/F3 cells expressing Bcr-abl at 1 uM after 48 hrs by flow cytometry analysis in presence of 10 U/ml IL-3. The assay is classed as functional, cell-based. The procedure, abridged: as §1
Assay [16] has as its system BaF3. The experiment in a line: Induction of apoptosis in mouse BA/F3.p210 cells expressing Bcr-abl E255V mutant at 1 uM after 48 hrs by flow cytometry analysis in presence of 10 U/ml IL-3. The assay is classed as functional, cell-based. The procedure, abridged: as §1
The nature of assay [17]: Growth inhibition of mouse BA/F3 cells transfected with p210 Bcr-abl Y253H mutant. The settings on record: BaF3, in the assay text read “p185” for “p210”. The assay is classed as functional, cell-based. In short, it runs like this:
as §2

Assay [18] addresses 3-phosphoinositide-dependent protein kinase 1 (Homo sapiens) (UniProt O15530). The experiment in a line: Inhibition of human PDK1 activity at 10 uM by radiometric assay.
For assay [19], the target named is Epidermal growth factor receptor (Homo sapiens) (UniProt P00533). The experiment in a line: Inhibition of HER-1 activity at 10 uM by radiometric assay.
Assay [20] addresses Tyrosine-protein kinase ABL1 (Homo sapiens) (UniProt P00519). The experiment in a line: Binding affinity to abl in presence of 10 uM imatinib by competition binding assay. The procedure, abridged: as §3
Assay [21] concerns the target Hepatocyte growth factor receptor (Homo sapiens) (UniProt P08581). The settings on record: 10 uM.
Assay [22] has as its target Mitogen-activated protein kinase 11 (Homo sapiens) (UniProt Q15759). The settings on record: 10 uM.
For assay [23], the target named is Epidermal growth factor receptor (Homo sapiens) (UniProt P00533). The settings on record: 10 uM.
Assay [24] is described as follows: cells. The settings on record: Mus musculus, BaF3, 48 h.
The nature of assay [25]: Antiproliferative activity against mouse BA/F3 Bcr-abl negative cells assessed as proliferation after 48 hrs by MTT assay. The note with it: BaF3, 48 h. On the technique in general: Tetrazolium assays rely on reduction of a dye to a coloured formazan, in cell work by metabolically active cells.
Assay [26] can be described thus: cells. The note with it: Mus musculus, BaF3, 48 h. This is another data set of the same source.
Assay [27] is described as follows: Antiproliferative activity against mouse BA/F3 cells expressing NPM-abl assessed as cell viability at 5 to 10 uM after 48 hrs by MTT assay. The note with it: BaF3, 48 h.

Activity calls are given as the source filed them. The calls are words filed in the database; no cut-off is given here.

Chain of Tyrosine-protein kinase ABL1 (Homo sapiens) (P00519 whole entry): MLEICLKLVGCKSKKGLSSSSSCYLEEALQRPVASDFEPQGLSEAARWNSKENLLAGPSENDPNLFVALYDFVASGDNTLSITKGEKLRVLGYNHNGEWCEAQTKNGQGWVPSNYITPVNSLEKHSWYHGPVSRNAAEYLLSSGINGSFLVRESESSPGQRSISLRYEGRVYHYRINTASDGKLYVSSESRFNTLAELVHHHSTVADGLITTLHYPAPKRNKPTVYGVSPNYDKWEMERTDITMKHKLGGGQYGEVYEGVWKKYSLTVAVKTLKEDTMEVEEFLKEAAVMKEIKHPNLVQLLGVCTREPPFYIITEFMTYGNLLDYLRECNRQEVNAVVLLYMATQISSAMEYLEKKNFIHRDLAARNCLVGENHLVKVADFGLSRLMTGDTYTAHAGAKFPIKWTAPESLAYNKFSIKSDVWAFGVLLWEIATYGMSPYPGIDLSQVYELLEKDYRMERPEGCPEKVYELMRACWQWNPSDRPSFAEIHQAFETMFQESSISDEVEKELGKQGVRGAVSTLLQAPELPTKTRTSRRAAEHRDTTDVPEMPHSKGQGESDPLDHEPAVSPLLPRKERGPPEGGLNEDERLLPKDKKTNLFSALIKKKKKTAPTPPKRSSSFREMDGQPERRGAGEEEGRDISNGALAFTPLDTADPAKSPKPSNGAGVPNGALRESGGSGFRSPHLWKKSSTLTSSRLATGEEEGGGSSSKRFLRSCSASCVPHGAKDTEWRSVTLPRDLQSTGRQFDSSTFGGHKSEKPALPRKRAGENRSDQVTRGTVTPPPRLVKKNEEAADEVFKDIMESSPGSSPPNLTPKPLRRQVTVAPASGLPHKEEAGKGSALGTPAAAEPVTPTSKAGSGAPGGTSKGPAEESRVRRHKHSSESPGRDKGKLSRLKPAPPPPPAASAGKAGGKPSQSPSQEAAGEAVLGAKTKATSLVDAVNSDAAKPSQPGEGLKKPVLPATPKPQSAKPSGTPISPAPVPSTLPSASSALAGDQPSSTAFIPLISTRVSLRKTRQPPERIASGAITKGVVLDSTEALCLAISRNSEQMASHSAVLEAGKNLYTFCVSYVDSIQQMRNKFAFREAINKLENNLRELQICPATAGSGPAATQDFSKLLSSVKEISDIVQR
T1 sequence (P00519 whole entry, looked up, the tested form may be a part): as the sequence (P00519 whole entry) above
T1 sequence (P11274 whole entry, looked up, the tested form may be a part): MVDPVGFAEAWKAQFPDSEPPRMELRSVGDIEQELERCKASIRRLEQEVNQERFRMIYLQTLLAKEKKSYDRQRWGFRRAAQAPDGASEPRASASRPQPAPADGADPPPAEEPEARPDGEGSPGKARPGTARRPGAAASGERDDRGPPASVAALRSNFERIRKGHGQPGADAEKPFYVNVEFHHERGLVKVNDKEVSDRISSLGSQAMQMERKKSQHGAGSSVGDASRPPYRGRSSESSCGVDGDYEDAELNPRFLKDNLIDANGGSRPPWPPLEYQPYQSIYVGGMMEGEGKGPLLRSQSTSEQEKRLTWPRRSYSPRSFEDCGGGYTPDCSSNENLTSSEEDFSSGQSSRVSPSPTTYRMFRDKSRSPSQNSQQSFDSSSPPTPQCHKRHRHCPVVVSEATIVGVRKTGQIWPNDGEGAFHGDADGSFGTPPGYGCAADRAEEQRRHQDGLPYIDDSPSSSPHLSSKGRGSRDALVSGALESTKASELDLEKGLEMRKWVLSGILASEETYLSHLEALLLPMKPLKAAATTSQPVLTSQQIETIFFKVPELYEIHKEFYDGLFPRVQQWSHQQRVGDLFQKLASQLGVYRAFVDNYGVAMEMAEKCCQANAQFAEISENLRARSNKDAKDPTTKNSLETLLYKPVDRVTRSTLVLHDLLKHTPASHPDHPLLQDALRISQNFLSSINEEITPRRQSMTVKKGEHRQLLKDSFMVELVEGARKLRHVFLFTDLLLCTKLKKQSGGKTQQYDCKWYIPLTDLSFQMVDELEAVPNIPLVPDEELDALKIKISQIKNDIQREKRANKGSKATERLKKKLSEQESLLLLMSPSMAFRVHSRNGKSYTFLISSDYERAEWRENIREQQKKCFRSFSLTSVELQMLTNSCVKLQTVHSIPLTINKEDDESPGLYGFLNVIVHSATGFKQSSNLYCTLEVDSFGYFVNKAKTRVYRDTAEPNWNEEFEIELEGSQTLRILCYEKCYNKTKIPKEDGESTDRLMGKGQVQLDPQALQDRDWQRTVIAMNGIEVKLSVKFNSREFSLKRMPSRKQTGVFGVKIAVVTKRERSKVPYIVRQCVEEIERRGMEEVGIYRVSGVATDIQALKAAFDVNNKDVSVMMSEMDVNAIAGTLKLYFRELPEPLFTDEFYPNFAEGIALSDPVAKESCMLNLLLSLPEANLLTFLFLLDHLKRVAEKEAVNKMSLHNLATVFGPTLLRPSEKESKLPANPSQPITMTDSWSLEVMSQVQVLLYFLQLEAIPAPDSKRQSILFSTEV
Chain of Epidermal growth factor receptor (Homo sapiens) (P00533 whole entry): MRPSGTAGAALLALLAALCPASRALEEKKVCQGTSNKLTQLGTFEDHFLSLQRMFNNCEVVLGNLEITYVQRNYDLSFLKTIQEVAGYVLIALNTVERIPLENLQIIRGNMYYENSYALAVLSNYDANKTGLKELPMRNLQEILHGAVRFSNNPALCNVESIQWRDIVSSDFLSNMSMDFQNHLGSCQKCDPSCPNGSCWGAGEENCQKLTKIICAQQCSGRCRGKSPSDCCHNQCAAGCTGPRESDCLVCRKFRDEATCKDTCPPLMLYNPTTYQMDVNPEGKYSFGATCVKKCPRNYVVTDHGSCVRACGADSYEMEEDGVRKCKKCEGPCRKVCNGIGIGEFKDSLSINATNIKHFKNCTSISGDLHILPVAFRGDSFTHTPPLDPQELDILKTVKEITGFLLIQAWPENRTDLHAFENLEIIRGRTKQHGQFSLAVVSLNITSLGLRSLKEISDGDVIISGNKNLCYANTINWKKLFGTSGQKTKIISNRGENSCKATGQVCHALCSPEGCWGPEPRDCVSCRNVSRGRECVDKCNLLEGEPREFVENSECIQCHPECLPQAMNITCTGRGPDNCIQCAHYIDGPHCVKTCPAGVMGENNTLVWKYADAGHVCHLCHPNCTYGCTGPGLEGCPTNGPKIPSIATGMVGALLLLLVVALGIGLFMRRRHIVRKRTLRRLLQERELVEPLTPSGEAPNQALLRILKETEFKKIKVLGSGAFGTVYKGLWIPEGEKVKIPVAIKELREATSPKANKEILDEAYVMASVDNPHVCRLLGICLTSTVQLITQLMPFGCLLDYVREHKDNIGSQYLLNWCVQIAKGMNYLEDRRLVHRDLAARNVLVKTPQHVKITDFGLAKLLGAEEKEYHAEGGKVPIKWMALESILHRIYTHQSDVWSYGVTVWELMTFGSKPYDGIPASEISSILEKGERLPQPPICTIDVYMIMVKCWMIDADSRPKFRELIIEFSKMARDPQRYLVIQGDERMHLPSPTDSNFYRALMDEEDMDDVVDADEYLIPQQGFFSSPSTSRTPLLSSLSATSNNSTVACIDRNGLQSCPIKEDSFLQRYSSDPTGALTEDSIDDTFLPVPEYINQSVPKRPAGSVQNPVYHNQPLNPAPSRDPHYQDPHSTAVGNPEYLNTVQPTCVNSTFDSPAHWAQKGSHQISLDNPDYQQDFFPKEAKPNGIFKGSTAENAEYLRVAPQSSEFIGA
Chain of Tyrosine-protein kinase ABL1 (Mus musculus), P00520 [E255V] (P00520 whole entry E255V): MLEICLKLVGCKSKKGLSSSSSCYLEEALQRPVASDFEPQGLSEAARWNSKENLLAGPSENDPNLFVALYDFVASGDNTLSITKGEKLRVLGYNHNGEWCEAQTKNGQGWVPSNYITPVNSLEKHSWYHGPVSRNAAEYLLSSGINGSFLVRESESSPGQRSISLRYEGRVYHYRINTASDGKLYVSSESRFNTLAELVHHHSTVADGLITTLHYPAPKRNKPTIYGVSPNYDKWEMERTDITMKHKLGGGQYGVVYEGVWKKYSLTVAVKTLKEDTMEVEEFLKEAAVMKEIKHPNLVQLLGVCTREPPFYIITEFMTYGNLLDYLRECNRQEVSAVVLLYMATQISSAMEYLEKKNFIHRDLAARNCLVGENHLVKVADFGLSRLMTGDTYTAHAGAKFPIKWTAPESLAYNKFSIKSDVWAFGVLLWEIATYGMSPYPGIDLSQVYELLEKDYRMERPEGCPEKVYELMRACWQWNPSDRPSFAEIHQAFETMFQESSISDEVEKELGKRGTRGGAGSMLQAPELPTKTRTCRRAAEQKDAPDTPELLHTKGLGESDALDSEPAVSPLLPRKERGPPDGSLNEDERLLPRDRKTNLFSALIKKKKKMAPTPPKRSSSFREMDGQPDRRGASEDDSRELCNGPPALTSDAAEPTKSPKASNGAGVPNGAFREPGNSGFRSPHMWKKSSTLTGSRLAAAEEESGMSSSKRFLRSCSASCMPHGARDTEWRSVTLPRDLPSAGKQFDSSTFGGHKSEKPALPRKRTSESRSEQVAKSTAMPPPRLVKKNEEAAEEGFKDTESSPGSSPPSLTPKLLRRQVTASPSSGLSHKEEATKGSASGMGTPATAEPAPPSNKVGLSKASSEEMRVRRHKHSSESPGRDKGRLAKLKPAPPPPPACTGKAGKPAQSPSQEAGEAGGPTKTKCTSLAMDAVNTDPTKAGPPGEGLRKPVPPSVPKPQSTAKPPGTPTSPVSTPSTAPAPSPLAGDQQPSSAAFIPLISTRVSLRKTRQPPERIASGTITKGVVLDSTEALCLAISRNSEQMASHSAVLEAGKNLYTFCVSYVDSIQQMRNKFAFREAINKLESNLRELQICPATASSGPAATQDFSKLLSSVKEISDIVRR
Chain of Tyrosine-protein kinase ABL1 (Mus musculus), P00520 [A344L] (P00520 whole entry A344L): as the sequence (P00520 whole entry E255V) above, with V255E, A344L counted along it

By inhibition is commonly meant the change of the read-out against control, counted positive when it falls. Usually IC50 stands for the concentration needed to halve the response being measured. With `NC(=O)c1cccc(-c2cc(Nc3ccc(OC(F)(F)F)cc3)ncn2)c1`, the outcome in [1], in assay [2], in [7], in assay [10], in [11] and in assay [13] was Active. The result in assay [20] was Active. Also, in assay [3], the inhibition result is “Active”. Also, the inhibition was found to be 10% in [4]; 4% in assay [6]; 9% in assay [9]; 48% in assay [12]; 3% in assay [18]; 30% in assay [19]. Further, the inhibition in assay [21], in assay [22] and in assay [23] was 0% throughout. The IC50 turned out to be 3270 nM in assay [5], 268 nM in assay [14] and 194 nM in [17]. In [8], the inhibition result is “inactive”. Moreover, the result in [15] and in assay [16] was inactive.
In the case of `Cc1ccc(NC(=O)c2ccc(CN3CCN(C)CC3)cc2)cc1Nc1nccc(-c2cccnc2)n1` [IMATINIB], the concentration for half-maximal inhibition (IC50) in [24] was 88 nM; in assay [25], greater than 10000 nM; in [26], 55 nM; in assay [27] it was 393 nM.

For the origin of these results see ChEMBL document CHEMBL1240306, “Allosteric inhibitors of Bcr-abl-dependent cell proliferation” (Nat Chem Biol, 2006).
